Reference: ChEMBL document CHEMBL1149790, “Synthesis of some novel thiourea derivatives obtained from 5-[(4-aminophenoxy)methyl]-4-alkyl/aryl-2,4-dihydro-3H-1,2,4-triazole-3-thiones and evaluation as antiviral/anti-HIV and anti-tuberculosis agents” (Eur J Med Chem, 2008)
Converted amounts (≈) assume the structure as drawn.

Columns and labels:
Vaccinia virus [1] = experiment: Antiviral activity against Vaccinia virus in human E6SM cells assessed as reduction of virus-induced cytopathogenicity; assay type: functional; settings: Orthopoxvirus vaccinia
Outline: (§1)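 Confluent cell monolayers (E6SM, HEL, HeLa or Vero, per line) inoculated with 100 CCID50 virus; 1 h adsorption, residual virus removed, then incubated with compound at 400, 200, 100 … µg/ml. Cytopathicity scored once complete in untreated virus controls; MIC = concentration inhibiting virus-induced cytopathicity.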

Vaccinia virus [2] = experiment: Antiviral activity against Vaccinia virus in human HEL cells assessed as reduction of virus-induced cytopathogenicity; assay type: functional; settings: Orthopoxvirus vaccinia; outline: as §1

Structure (SMILES): C=CCNC(=S)Nc1ccc(-c2n[nH]c(=S)n2CC)cc1
- MIC (Vaccinia virus [1]): 240 µg/mL (≈ 751 µM)
- MIC (Vaccinia virus [2]): 240 µg/mL (≈ 751 µM)

Structure (SMILES): CCNC(=S)Nc1ccc(-c2n[nH]c(=S)n2-c2ccccc2)cc1
- MIC (Vaccinia virus [1]): > 3.2 µg/mL
- MIC (Vaccinia virus [2]): > 3.2 µg/mL

Structure (SMILES): C=CCNC(=S)Nc1ccc(-c2n[nH]c(=S)n2-c2ccccc2)cc1
- MIC (Vaccinia virus [1]): > 80 µg/mL
- MIC (Vaccinia virus [2]): > 80 µg/mL

Structure (SMILES): Cn1c(COc2ccc(N)cc2)n[nH]c1=S
- MIC (Vaccinia virus [1]): 240 µg/mL (≈ 1020 µM)
- MIC (Vaccinia virus [2]): 240 µg/mL (≈ 1020 µM)

Structure (SMILES): S=C(Nc1ccc(Cl)cc1)Nc1ccc(-c2n[nH]c(=S)n2-c2ccccc2)cc1
- MIC (Vaccinia virus [1]): > 16 µg/mL
- MIC (Vaccinia virus [2]): > 16 µg/mL

Structure (SMILES): S=C(Nc1ccccc1)Nc1ccc(-c2n[nH]c(=S)n2-c2ccccc2)cc1
- MIC (Vaccinia virus [1]): > 80 µg/mL
- MIC (Vaccinia virus [2]): > 80 µg/mL

Structure (SMILES): CNC(=S)Nc1ccc(-c2n[nH]c(=S)n2-c2ccccc2)cc1
- MIC (Vaccinia virus [1]): > 80 µg/mL
- MIC (Vaccinia virus [2]): > 80 µg/mL

Structure (SMILES): CNC(=S)Nc1ccc(-c2n[nH]c(=S)n2C)cc1
- MIC (Vaccinia virus [1]): 240 µg/mL (≈ 859 µM)
- MIC (Vaccinia virus [2]): 240 µg/mL (≈ 859 µM)

Structure (SMILES): CNC(=S)Nc1ccc(-c2nnc(SCc3ccccc3)n2C)cc1
- MIC (Vaccinia virus [1]): > 16 µg/mL
- MIC (Vaccinia virus [2]): > 16 µg/mL

Structure (SMILES): C=CCNC(=S)Nc1ccc(-c2n[nH]c(=S)n2CCc2ccccc2)cc1
- MIC (Vaccinia virus [1]): > 80 µg/mL
- MIC (Vaccinia virus [2]): > 80 µg/mL

Structure (SMILES): C=CCn1c(-c2ccc(NC(=S)NC)cc2)n[nH]c1=S
- MIC (Vaccinia virus [1]): 240 µg/mL (≈ 786 µM)
- MIC (Vaccinia virus [2]): 240 µg/mL (≈ 786 µM)

Structure (SMILES): Cn1c(-c2ccc(NC(=S)Nc3ccccc3)cc2)n[nH]c1=S
- MIC (Vaccinia virus [1]): > 80 µg/mL
- MIC (Vaccinia virus [2]): > 80 µg/mL

Structure (SMILES): C=CCn1c(-c2ccc(NC(=S)Nc3ccccc3)cc2)n[nH]c1=S
- MIC (Vaccinia virus [1]): > 16 µg/mL
- MIC (Vaccinia virus [2]): > 16 µg/mL

Structure (SMILES): C=CCNC(=S)Nc1ccc(-c2nnc(SCc3ccc(Cl)cc3Cl)n2-c2ccccc2)cc1
- MIC (Vaccinia virus [1]): > 16 µg/mL
- MIC (Vaccinia virus [2]): > 16 µg/mL

Structure (SMILES): C=CCNC(=S)Nc1ccc(-c2nnc(SCc3ccc(Cl)cc3Cl)n2C)cc1
- MIC (Vaccinia virus [1]): > 16 µg/mL
- MIC (Vaccinia virus [2]): > 16 µg/mL

Structure (SMILES): C=CCNC(=S)Nc1ccc(-c2n[nH]c(=S)n2CC=C)cc1
- MIC (Vaccinia virus [1]): > 400 µg/mL
- MIC (Vaccinia virus [2]): > 80 µg/mL

Structure (SMILES): C=CCNC(=S)Nc1ccc(-c2n[nH]c(=S)n2C)cc1
- MIC (Vaccinia virus [1]): 240 µg/mL (≈ 786 µM)
- MIC (Vaccinia virus [2]): 240 µg/mL (≈ 786 µM)

Structure (SMILES): C=CCNC(=S)Nc1ccc(-c2n[nH]c(=S)n2CCCCCC)cc1
- MIC (Vaccinia virus [1]): > 16 µg/mL
- MIC (Vaccinia virus [2]): > 16 µg/mL

Structure (SMILES): CCCCCCNC(=S)Nc1ccc(-c2n[nH]c(=S)n2CCCCCC)cc1
- MIC (Vaccinia virus [1]): > 3.2 µg/mL
- MIC (Vaccinia virus [2]): > 3.2 µg/mL

Structure (SMILES): C=CCNC(=S)Nc1ccc(OCc2n[nH]c(=S)n2CC)cc1
- MIC (Vaccinia virus [1]): 240 µg/mL (≈ 687 µM)
- MIC (Vaccinia virus [2]): 240 µg/mL (≈ 687 µM)

Structure (SMILES): CCn1c(COc2ccc(NC(=S)Nc3ccccc3)cc2)n[nH]c1=S
- MIC (Vaccinia virus [1]): > 80 µg/mL
- MIC (Vaccinia virus [2]): > 80 µg/mL

Structure (SMILES): C=CCn1c(COc2ccc(NC(=S)NC)cc2)n[nH]c1=S
- MIC (Vaccinia virus [1]): > 400 µg/mL
- MIC (Vaccinia virus [2]): > 400 µg/mL

Structure (SMILES): CCn1c(COc2ccc(N)cc2)n[nH]c1=S
- MIC (Vaccinia virus [1]): 240 µg/mL (≈ 959 µM)
- MIC (Vaccinia virus [2]): 240 µg/mL (≈ 959 µM)

Structure (SMILES): C=CCn1c(COc2ccc(N)cc2)n[nH]c1=S
- MIC (Vaccinia virus [1]): > 400 µg/mL
- MIC (Vaccinia virus [2]): > 400 µg/mL

Structure (SMILES): C=CCNC(=S)Nc1ccc(OCc2n[nH]c(=S)n2CC=C)cc1
- MIC (Vaccinia virus [1]): 240 µg/mL (≈ 664 µM)
- MIC (Vaccinia virus [2]): 240 µg/mL (≈ 664 µM)

Structure (SMILES): CNC(=S)Nc1ccc(OCc2n[nH]c(=S)n2-c2ccccc2)cc1
- MIC (Vaccinia virus [1]): > 400 µg/mL
- MIC (Vaccinia virus [2]): > 400 µg/mL

Structure (SMILES): CCNC(=S)Nc1ccc(OCc2n[nH]c(=S)n2-c2ccccc2)cc1
- MIC (Vaccinia virus [1]): > 400 µg/mL
- MIC (Vaccinia virus [2]): > 400 µg/mL

Structure (SMILES): C=CCNC(=S)Nc1ccc(OCc2n[nH]c(=S)n2C)cc1
- MIC (Vaccinia virus [1]): > 400 µg/mL
- MIC (Vaccinia virus [2]): > 400 µg/mL

Structure (SMILES): CCNC(=S)Nc1ccc(OCc2n[nH]c(=S)n2C)cc1
- MIC (Vaccinia virus [1]): > 400 µg/mL
- MIC (Vaccinia virus [2]): > 400 µg/mL

Structure (SMILES): CCCCCCNC(=S)Nc1ccc(-c2n[nH]c(=S)n2C)cc1
- MIC (Vaccinia virus [1]): 80 µg/mL (≈ 229 µM)
- MIC (Vaccinia virus [2]): 80 µg/mL (≈ 229 µM)

Structure (SMILES): CCCCCCNC(=S)Nc1ccc(-c2n[nH]c(=S)n2-c2ccccc2)cc1
- MIC (Vaccinia virus [1]): > 16 µg/mL
- MIC (Vaccinia virus [2]): > 16 µg/mL

Structure (SMILES): CCn1c(COc2ccc(NC(=S)NC)cc2)n[nH]c1=S
- MIC (Vaccinia virus [1]): > 400 µg/mL
- MIC (Vaccinia virus [2]): > 400 µg/mL

Structure (SMILES): CCNC(=S)Nc1ccc(OCc2n[nH]c(=S)n2CC)cc1
- MIC (Vaccinia virus [1]): 240 µg/mL (≈ 711 µM)
- MIC (Vaccinia virus [2]): 240 µg/mL (≈ 711 µM)

Structure (SMILES): CCCCCCNC(=S)Nc1ccc(-c2n[nH]c(=S)n2CC)cc1
- MIC (Vaccinia virus [1]): > 80 µg/mL
- MIC (Vaccinia virus [2]): > 80 µg/mL

Structure (SMILES): CCNC(=S)Nc1ccc(-c2n[nH]c(=S)n2C)cc1
- MIC (Vaccinia virus [1]): 240 µg/mL (≈ 818 µM)
- MIC (Vaccinia virus [2]): 240 µg/mL (≈ 818 µM)

Structure (SMILES): CNC(=S)Nc1ccc(OCc2n[nH]c(=S)n2C)cc1
- MIC (Vaccinia virus [1]): > 400 µg/mL
- MIC (Vaccinia virus [2]): > 400 µg/mL

Structure (SMILES): C=CCNC(=S)Nc1ccc(OCc2n[nH]c(=S)n2-c2ccccc2)cc1
- MIC (Vaccinia virus [1]): 240 µg/mL (≈ 604 µM)
- MIC (Vaccinia virus [2]): 240 µg/mL (≈ 604 µM)

Structure (SMILES): Nc1ccc(OCc2n[nH]c(=S)n2-c2ccccc2)cc1
- MIC (Vaccinia virus [1]): > 400 µg/mL
- MIC (Vaccinia virus [2]): > 400 µg/mL

Structure (SMILES): C=CCn1c(COc2ccc(NC(=S)Nc3ccccc3)cc2)n[nH]c1=S
- MIC (Vaccinia virus [1]): > 80 µg/mL
- MIC (Vaccinia virus [2]): > 80 µg/mL

Structure (SMILES): Cn1c(COc2ccc(NC(=S)Nc3ccccc3)cc2)n[nH]c1=S
- MIC (Vaccinia virus [1]): > 80 µg/mL
- MIC (Vaccinia virus [2]): > 80 µg/mL

Structure (SMILES): C=CCn1c(COc2ccc(NC(=S)NCC)cc2)n[nH]c1=S
- MIC (Vaccinia virus [1]): > 400 µg/mL
- MIC (Vaccinia virus [2]): > 400 µg/mL

Structure (SMILES): S=C(Nc1ccccc1)Nc1ccc(OCc2n[nH]c(=S)n2-c2ccccc2)cc1
- MIC (Vaccinia virus [1]): > 80 µg/mL
- MIC (Vaccinia virus [2]): > 80 µg/mL

Structure (SMILES): Nc1nc2c(ncn2COCCO)c(=O)[nH]1 [ACYCLOVIR]
- MIC (Vaccinia virus [1]): > 400 µg/mL
- MIC (Vaccinia virus [2]): > 400 µg/mL

Structure (SMILES): O=c1[nH]c(=O)n([C@H]2C[C@H](O)[C@@H](CO)O2)cc1/C=C/Br [BRIVUDINE]
- MIC (Vaccinia virus [1]): 3.2 µg/mL (≈ 9.61 µM)
- MIC (Vaccinia virus [2]): 3.2 µg/mL (≈ 9.61 µM)

Structure (SMILES): Nc1nc2c(ncn2COC(CO)CO)c(=O)[nH]1 [GANCICLOVIR]
- MIC (Vaccinia virus [1]): > 100 µg/mL
- MIC (Vaccinia virus [2]): > 100 µg/mL

Structure (SMILES): NC(=O)c1ncn([C@@H]2O[C@H](CO)[C@@H](O)[C@H]2O)n1 [RIBAVIRIN]
- MIC (Vaccinia virus [1]): 48 µg/mL (≈ 197 µM)
- MIC (Vaccinia virus [2]): 48 µg/mL (≈ 197 µM)
